Consider 19 molecules from PubChem BioAssay.

Activity calls are given as the source filed them. Unless noted, no stated cut-off is given here; in the data, active means inhibition above about 31%; inactive means the rest.

Usually viability stands for a read-out of living cells in per cent, often relative to untreated cells. What is called inhibition is the change of the read-out against control, counted positive when it falls.

Experiment [1] in a line: HUVEC growth inhibition – cell-based, human, primary screen (AID 575;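 active means viability at or below 30% in both replicate assays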;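 further: 100% = median of untreated cell wells with 0.1% DMSO on each plate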). The following applies: HUVEC proliferation, CellTiter-Glo luminescence, 72 h; at 10 µM; stronger effect = lower value. Put shortly:
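Assay system: primary human umbilical vein endothelial cells / Buffer or medium: endothelial basal medium with 2% FBS plus growth supplements / Compound dosing: one dose, 10 µM final, 0.1% DMSO / Timing: 72 h treatment at 37 °C / Signal: CTG luminescence / Benchmarks: 32 DMSO-only cell-control wells (high), 32 MePR drug-control wells (low) per plate / Plate: collagen-coated 384-well format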
(In general: In ATP-based viability assays light output follows the ATP content of the culture.)

Experiment [2] in a line: H69AR cell proliferation blockers – human, duplicate replicates, primary screen (AID 580;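 active means viability at or under a set limit in both replicates, limit being median viability minus 3 SD, cut at about 48% in these data, passing the limit was not always enough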;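 further: 100% = mean luminescence of untreated wells and 0% = no signal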). The note with it: H69AR lung tumor cells viability, ATP luminescence, 72 h; at 10 µM; stronger effect = lower value.
Experiment [3] in a line: MRP1 drug-resistance reversers in H69AR cells – cell-based, doxorubicin co-treatment, pilot screen (AID 601;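 active means viability loss from added drug above about 55%, and viability with drug at most 40%, in both replicates, limit read from the data, passing the limit was not always enough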). The following applies: CellTiter-Glo, 72 h, at 10 µM; for differential viability (reversal): stronger effect = higher value.
Experiment [4] can be described thus: yeast transport mutant growth inhibition pilot in 384-well plates, post-Golgi transport modulator project (AID 636). The note with it: absorbance 615 nm, about 18 h, stronger effect = higher value.
Experiment [5] in a line: growth suppression of yeast trafficking mutant, preliminary HTS, modulators of trafficking downstream of Golgi apparatus project, 1536-format plate, OD 615 nm (AID 637; in the data active means inhibition above about 30%). The following applies: yeast transport mutant growth, absorbance 615 nm, 18 h; stronger effect = higher value.
[6] abbreviates: H69AR cells + 2 uM doxorubicin, measured here: viability with 2 uM doxorubicin, stronger effect = lower value.
[7] abbreviates: H69AR cells, compound alone cytotoxicity.

`CCN1CCN(Cc2c(C)[nH]c3ccc(OC)cc3c2=O)CC1`: the viability was 96.8% (inactive) in experiment [1], 93.5% (inactive) in experiment [2], 88.8% in experiment [3] (setting [6]) and 93.5% in experiment [3] (setting [7]). The differential viability (reversal) in experiment [3] (H69AR cells + 2 uM doxorubicin) was 4.75% (inactive). For the same molecule, the figures for the inhibition in experiment [4] and in experiment [5] were -2.73% (inactive) and 4.44% (inactive), respectively.
Turning to `CSC1=C(C#N)C(c2ccc(C)cc2)C2=C(CCCC2=O)N1` (stereo not drawn), the viability was 91.3% (inactive) in experiment [1], 77.6% (inactive) in experiment [2], 67.5% in experiment [3] (setting [6]) and 77.6% in experiment [3] (setting [7]). The differential viability (reversal) in experiment [3] (H69AR cells + 2 uM doxorubicin) is 10.1% (inactive). Also, the inhibition in experiment [4] was -2.99% (inactive); in experiment [5] it was -0.95% (inactive).
On to `O=C1c2ccccc2NC(c2ccco2)N1O` (stereo not drawn), for which the viability in experiment [1] is 97.2% (inactive); in experiment [2], 96.5% (inactive); in experiment [3] (setting [6]) it was 87.3%; in experiment [3] (setting [7]), 96.5%. Also, the differential viability (reversal) in experiment [3] (H69AR cells + 2 uM doxorubicin) was 9.15% (inactive). In addition, the inhibition in experiment [4] is -3.38% (inactive); in experiment [5], 0.32% (inactive).
As to `COC(=O)c1[nH]c(C)c(/C(O)=C2\C(=O)C(=O)N(CCCN3CCOCC3)C2c2ccccn2)c1C` (stereo not drawn), the viability in experiment [1] was 109% (inactive); in experiment [2], 104% (inactive); in experiment [3] (setting [6]) it was 96.1%; in experiment [3] (setting [7]), 104%. For the same molecule, the differential viability (reversal) in experiment [3] (H69AR cells + 2 uM doxorubicin) is 7.94% (inactive). Further, the results for the inhibition in experiment [4] and in experiment [5] were -0.53% (inactive) and -4.6% (inactive), respectively.
On to `Cc1cnn(C(=S)NCc2ccco2)c1`, for which the viability in experiment [1] is 70.2% (inactive); in experiment [2], 84.5% (inactive); in experiment [3] (setting [6]), 90.1%; in experiment [3] (setting [7]), 84.5%. The differential viability (reversal) in experiment [3] (H69AR cells + 2 uM doxorubicin) is -5.57% (inactive). Further, the inhibition is 2.24% (inactive) in experiment [4] and -4.92% (inactive) in experiment [5].
For the molecule `C=CCn1c(SCC(=O)NCC2CCCO2)nnc1C1CCCCC1` (stereo not drawn), the viability was 104% (inactive) in experiment [1], 97.5% (inactive) in experiment [2], 87.8% in experiment [3] (setting [6]) and 97.5% in experiment [3] (setting [7]). Moreover, the differential viability (reversal) in experiment [3] (H69AR cells + 2 uM doxorubicin) is 9.64% (inactive). The inhibition in experiment [4] was -6.88% (inactive); in experiment [5], -0.32% (inactive).
For `CCS(=O)(=O)c1ccc(S(=O)(=O)CC)s1`, the viability was 104% (inactive) in experiment [1], 104% (inactive) in experiment [2], 104% in experiment [3] (setting [6]) and 104% in experiment [3] (setting [7]). Further, the differential viability (reversal) in experiment [3] (H69AR cells + 2 uM doxorubicin) was 0.02% (inactive). For the same molecule, the inhibition in experiment [4] is -2.73% (inactive); in experiment [5] it was -1.59% (inactive).
With `CC(C(N)=O)N1C(=O)C2C3C=CC(C3)C2C1=O` (stereo not drawn), the viability is 85.1% (inactive) in experiment [1], 106% (inactive) in experiment [2], 95.2% in experiment [3] (setting [6]) and 106% in experiment [3] (setting [7]). In addition, the differential viability (reversal) in experiment [3] (H69AR cells + 2 uM doxorubicin) was 10.4% (inactive). For the same molecule, the inhibition in experiment [4] is -1.6% (inactive); in experiment [5] it was -2.22% (inactive).
`O=C(CCN1CCOCC1)Nc1ccc2c(c1)CCC2`: the viability in experiment [1] was 79.7% (inactive); in experiment [2], 93.7% (inactive); in experiment [3] (setting [6]) it was 86.8%; in experiment [3] (setting [7]), 93.7%. Moreover, the differential viability (reversal) in experiment [3] (H69AR cells + 2 uM doxorubicin) is 6.83% (inactive). Besides, the inhibition in experiment [4] was -5.26% (inactive); in experiment [5], -4.13% (inactive).
In the case of `CN(C)CCNC(=O)c1ccc(COCC(F)(F)F)cc1`, the viability is 104% (inactive) in experiment [1], 84.6% (inactive) in experiment [2], 83.5% in experiment [3] (setting [6]) and 84.6% in experiment [3] (setting [7]). The differential viability (reversal) in experiment [3] (H69AR cells + 2 uM doxorubicin) is 1.1% (inactive). In addition, the inhibition was -7.07% (inactive) in experiment [4] and -3.65% (inactive) in experiment [5].
Consider `CCCN(CCO)Cc1cccc(Br)c1`, for which the viability is 101% (inactive) in experiment [1], 99.1% (inactive) in experiment [2], 93.8% in experiment [3] (setting [6]) and 99.1% in experiment [3] (setting [7]). Besides, the differential viability (reversal) in experiment [3] (H69AR cells + 2 uM doxorubicin) was 5.32% (inactive). Moreover, the inhibition in experiment [4] is -6.05% (inactive); in experiment [5], 3.65% (inactive).
For `CCOc1ccccc1OCC(=O)NCc1ccco1`, the viability in experiment [1] was 84.3% (inactive); in experiment [2], 85.3% (inactive); in experiment [3] (setting [6]), 85.1%; in experiment [3] (setting [7]), 85.3%. The differential viability (reversal) in experiment [3] (H69AR cells + 2 uM doxorubicin) is 0.205% (inactive). The results for the inhibition in experiment [4] and in experiment [5] were -3.6% (inactive) and -0.32% (inactive), respectively.
For the molecule `O=C1c2cccnc2C(=O)N1c1cccc(-c2nc3ccccc3o2)c1`, the viability in experiment [1] was 111% (inactive); in experiment [2], 92.9% (inactive); in experiment [3] (setting [6]), 86.4%; in experiment [3] (setting [7]), 92.9%. In addition, the differential viability (reversal) in experiment [3] (H69AR cells + 2 uM doxorubicin) was 6.53% (inactive). Moreover, the figures for the inhibition in experiment [4] and in experiment [5] were -6.27% (inactive) and 3.65% (inactive), respectively.
Turning to `CCc1ncc(C(O)c2cccc(OC)c2OC)n1C` (stereo not drawn), the viability in experiment [1] is 101% (inactive); in experiment [2] it was 98.7% (inactive); in experiment [3] (setting [6]), 87.3%; in experiment [3] (setting [7]) it was 98.7%. Moreover, the differential viability (reversal) in experiment [3] (H69AR cells + 2 uM doxorubicin) is 11.3% (inactive). In addition, the inhibition in experiment [4] was -3.68% (inactive); in experiment [5], 4.13% (inactive).
As to `O=C(c1ncn[nH]1)N1CCN(c2nc(-c3ccccc3)cs2)CC1`, the viability is 104% (inactive) in experiment [1], 94.5% (inactive) in experiment [2], 90.9% in experiment [3] (setting [6]) and 94.5% in experiment [3] (setting [7]). Moreover, the differential viability (reversal) in experiment [3] (H69AR cells + 2 uM doxorubicin) is 3.58% (inactive). Moreover, the inhibition in experiment [4] is -1.73% (inactive); in experiment [5], 9.68% (inactive).
`CC(C)(CSc1nncn1N)NS(=O)(=O)c1ccc(Cl)cc1`: the viability in experiment [1] was 91.9% (inactive); in experiment [2] it was 98.3% (inactive); in experiment [3] (setting [6]), 96.7%; in experiment [3] (setting [7]), 98.3%. Moreover, the differential viability (reversal) in experiment [3] (H69AR cells + 2 uM doxorubicin) is 1.6% (inactive). Moreover, the inhibition in experiment [4] is -2.27% (inactive); in experiment [5] it was -0.79% (inactive).
For the molecule `CSC1CCCCC1(O)CSc1nc2c(cc1C#N)CCCC2` (stereo not drawn), the viability is 75.4% (inactive) in experiment [1], 92.6% (inactive) in experiment [2], 95.2% in experiment [3] (setting [6]) and 92.6% in experiment [3] (setting [7]). Besides, in experiment [3] (H69AR cells + 2 uM doxorubicin), the differential viability (reversal) was -2.66% (inactive). In addition, the figures for the inhibition in experiment [4] and in experiment [5] were -0.66% (inactive) and -1.9% (inactive), respectively.
For `CCCCc1cc(=O)oc2c(CN3CCCC3)c(O)c(Cl)cc12`, the viability in experiment [1] was 98.2% (inactive); in experiment [2] it was 96.6% (inactive); in experiment [3] (setting [6]), 93.3%; in experiment [3] (setting [7]), 96.6%. In addition, in experiment [3] (H69AR cells + 2 uM doxorubicin), the differential viability (reversal) is 3.32% (inactive). Further, the inhibition in experiment [4] is -3.16% (inactive); in experiment [5], 3.33% (inactive).
Take `CC(CN1CCOCC1)(NS(=O)(=O)c1ccccc1)c1ccccc1` (stereo not drawn): the viability in experiment [1] was 106% (inactive); in experiment [2], 95.9% (inactive); in experiment [3] (setting [6]), 86.2%; in experiment [3] (setting [7]) it was 95.9%. Besides, the differential viability (reversal) in experiment [3] (H69AR cells + 2 uM doxorubicin) was 9.75% (inactive). For the same molecule, the inhibition in experiment [4] is -1.56% (inactive); in experiment [5] it was 0.95% (inactive).
